Experimental data reported in ChEMBL document CHEMBL3779834, “Prenylated Acylphloroglucinols with Leishmanicidal Activity from the Fern Elaphoglossum lindbergii” (J Nat Prod, 2016).

Columns and labels:
Leishmania braziliensis = test: Leshmanicidal activity against promastigote stage of Leishmania braziliensis strand M2904 C192 RJA after 72 hrs by XTT-based microplate reader analysis; assay type: functional, organism-based
Summary of the method: (§1)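 Log-phase promastigotes, grown at 26 °C in Schneider's insect medium (pH 6.8) with 10% heat-inactivated FBS, seeded at 1 × 10^6 parasites/mL. Test substances in DMSO at 0.75−100 μg/mL, 72 h at 26 °C. XTT (1 mg/mL) with PMS (0.06 mg/mL) added, further 4 h at 26 °C, OD read at 450 nm. DMSO 1% negative, amphotericin B 0.5 μg/mL positive control. IC50 = 50% viability decrease, mean ± standard error.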

Leishmania amazonensis = test: Leshmanicidal activity against promastigote stage of Leishmania amazonensis clone 1 AML MHOM/BR/76/LTB-012 after 72 hrs by XTT-based microplate reader analysis; assay type: functional, organism-based; conditions: clone 1 AML MHOM/BR/76/LTB-012, 72 h; summary of the method: as §1

SMILES | IC50 (Leishmania braziliensis) | IC50 (Leishmania amazonensis)
CCCC(=O)C1=C(O)[C@@](C)(CC=C(C)C)C(O)=C(Cc2c(O)c3c(c(C(=O)CCC)c2O)OC(C)(C)C=C3)C1=O | 13.6 µM | 16.3 µM
CCCCCC(=O)c1c(O)c(CC2=C(O)[C@](C)(CC=C(C)C)C(O)=C(C(=O)CCC)C2=O)c(O)c(CC2=C(O)[C@](C)(CC=C(C)C)C(O)=C(C(=O)CCC)C2=O)c1O | 87.7 µM | > 100 µg/mL
C[C@@H]1[C@H](O)[C@@H](C)/C=C/C=C/C=C/C=C/C=C/C=C/C=C/[C@H](O[C@@H]2O[C@H](C)[C@@H](O)[C@H](N)[C@@H]2O)C[C@@H]2O[C@](O)(C[C@@H](O)C[C@@H](O)[C@H](O)CC[C@@H](O)C[C@@H](O)CC(=O)O[C@H]1C)C[C@H](O)[C@H]2C(=O)O [AMPHOTERICIN B] | 0.12 µM | 0.11 µM
CCCCCC(=O)C1=C(O)[C@@](C)(CC=C(C)C)C(O)=C(Cc2c(O)c3c(c(C(=O)CCC)c2O)OC(C)(C)C=C3)C1=O | 29.9 µM | 52.4 µM
CCCCCC(=O)C1=C(O)[C@@](C)(CC=C(C)C)C(O)=C(Cc2c(O)c(CC3=C(O)[C@](C)(CC=C(C)C)C(O)=C(C(=O)CCCCC)C3=O)c(O)c(C(=O)CCC)c2O)C1=O | > 100 µg/mL | > 100 µg/mL
CCCCCC(=O)C1=C(O)[C@@](C)(CC=C(C)C)C(O)=C(Cc2c(O)c(CC=C(C)C)c(OC)c(C(=O)CCCCC)c2O)C1=O | 66.5 µM | 151 µM
